Experimental data taken from ChEMBL document CHEMBL3853298, “Total synthesis and in vitro bioevaluation of clavaminols A, C, H & deacetyl clavaminol H as potential chemotherapeutic and antibiofilm agents” (Eur J Med Chem, 2016).
≈ marks a conversion by molar mass, not a printed value. Calls of active or inactive are those of the source. No cut-off for these calls is given here.

Experiments:
[1] = test system: Staphylococcus aureus; assay: Antibacterial activity against Staphylococcus aureus MTCC 96 after 24 hrs by well diffusion method; type: functional; settings: MTCC 96, 24 h
Summary of the method: (§1)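 Bacteria spread (0.1 mL suspension) on Mueller-Hinton agar; 6.0 mm wells loaded with compound over a 250 to 0.48 per-well dose range, methanol as negative control. Incubated 24 h at 37 °C. MIC taken as the lowest concentration still giving an inhibition zone. Duplicates, mean reported.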

[2] = test system: Bacillus subtilis; assay: Antibacterial activity against Bacillus subtilis MTCC 121 after 24 hrs by well diffusion method; type: functional; settings: MTCC 121, 24 h; summary of the method: as §1
[3] = test system: Micrococcus luteus; assay: Antibacterial activity against Micrococcus luteus MTCC 2470 after 24 hrs by well diffusion method; type: functional; settings: MTCC 2470, 24 h; summary of the method: as §1
[4] = test system: Staphylococcus aureus; assay: Antibacterial activity against Staphylococcus aureus MLS16 MTCC 2940 after 24 hrs by well diffusion method; type: functional; settings: MLS16 MTCC 2940, 24 h; summary of the method: as §1
[5] = test system: Raoultella planticola; assay: Antibacterial activity against Klebsiella planticola MTCC 530 after 24 hrs by well diffusion method; type: functional; settings: MTCC 530, 24 h; summary of the method: as §1
[6] = test system: Escherichia coli; assay: Antibacterial activity against Escherichia coli MTCC 739 after 24 hrs by well diffusion method; type: functional; settings: MTCC 739, 24 h; summary of the method: as §1
[7] = test system: Pseudomonas aeruginosa; assay: Antibacterial activity against Pseudomonas aeruginosa MTCC 2453 after 24 hrs by well diffusion method; type: functional; settings: MTCC 2453, 24 h; summary of the method: as §1
[8] = test system: Staphylococcus aureus; assay: Bactericidal activity against Staphylococcus aureus MTCC 96 after 24 hrs; type: functional; settings: MTCC 96, 24 h
Summary of the method: (§2)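 Broth macrodilution in Mueller Hinton broth, compound serially diluted from 150 down to 0. Overnight bacterial culture added to a final 1.5 × 10^8 CFU/mL (0.5 McFarland), 24 h at 37 °C. Suspension then subcultured onto Mueller Hinton agar for 24 h at 37 °C. MBC is the lowest concentration killing the strain. Duplicates.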

[9] = test system: Bacillus subtilis; assay: Bactericidal activity against Bacillus subtilis MTCC 121 after 24 hrs; type: functional; settings: MTCC 121, 24 h; summary of the method: as §2
[10] = test system: Staphylococcus aureus; assay: Bactericidal activity against Staphylococcus aureus MLS16 MTCC 2940 after 24 hrs; type: functional; settings: MLS16 MTCC 2940, 24 h; summary of the method: as §2
[11] = test system: Micrococcus luteus; assay: Bactericidal activity against Micrococcus luteus MTCC 2470 after 24 hrs; type: functional; settings: MTCC 2470, 24 h; summary of the method: as §2
[12] = test system: Raoultella planticola; assay: Bactericidal activity against Klebsiella planticola MTCC 530 after 24 hrs; type: functional; settings: MTCC 530, 24 h; summary of the method: as §2
[13] = test system: Escherichia coli; assay: Bactericidal activity against Escherichia coli MTCC 739 after 24 hrs; type: functional; settings: MTCC 739, 24 h; summary of the method: as §2
[14] = test system: Pseudomonas aeruginosa; assay: Bactericidal activity against Pseudomonas aeruginosa MTCC 2453 after 24 hrs; type: functional; settings: MTCC 2453, 24 h; summary of the method: as §2
[15] = test system: Staphylococcus aureus; assay: Antibiofilm activity against Staphylococcus aureus MTCC 96 incubated for 24 hrs under static condition by crystal violet staining-based assay; type: functional
Summary of the method: (§3)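 Strains grown overnight in tryptone soy broth with 0.5% glucose. Compound (250 to 0) mixed with inoculum at 5 × 10^5 CFU/mL in polystyrene microtiter plates. Non-adherent cells washed off with PBS; wells stained with 0.1% crystal violet, dye solubilised in 95% ethanol, absorbance read at 540 nm. IC50 for 50% biofilm inhibition taken from dose-response curves. Triplicates, mean ± S.D.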

[16] = test system: Bacillus subtilis; assay: Antibiofilm activity against Bacillus subtilis MTCC 121 incubated for 24 hrs under static condition by crystal violet staining-based assay; type: functional; summary of the method: as §3
[17] = test system: Staphylococcus aureus; assay: Antibiofilm activity against Staphylococcus aureus MLS16 MTCC 2940 incubated for 24 hrs under static condition by crystal violet staining-based assay; type: functional; summary of the method: as §3
[18] = test system: Micrococcus luteus; assay: Antibiofilm activity against Micrococcus luteus MTCC 2470 incubated for 24 hrs under static condition by crystal violet staining-based assay; type: functional; summary of the method: as §3
[19] = test system: Raoultella planticola; assay: Antibiofilm activity against Klebsiella planticola MTCC 530 incubated for 24 hrs under static condition by crystal violet staining-based assay; type: functional; summary of the method: as §3
[20] = test system: Escherichia coli; assay: Antibiofilm activity against Escherichia coli MTCC 739 incubated for 24 hrs under static condition by crystal violet staining-based assay; type: functional; summary of the method: as §3
[21] = test system: Pseudomonas aeruginosa; assay: Antibiofilm activity against Pseudomonas aeruginosa MTCC 2453 incubated for 24 hrs under static condition by crystal violet staining-based assay; type: functional; summary of the method: as §3
[22] = test system: Micrococcus luteus; assay: Induction of intracellular ROS accumulation in Micrococcus luteus MTCC 2470 sessile biofilm cells at 0.5 to 4 ug/ml after 24 hrs by DCFH-DA staining-based assay; type: functional, cell-based
Summary of the method: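 Intracellular ROS was measured in M. luteus MTCC 2470 biofilms grown in 24-well plates. Mature biofilms were treated and incubated 24 h at 30 °C together with […] DCFH-DA. Well contents were centrifuged at 5000 × g for 10 min. Fluorescence (ex 485/em 535 nm) was read separately for supernatant and for sessile cells resuspended in PBS. Triplicate, mean ± S.D.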

SMILES: O=C(O)c1cn(C2CC2)c2cc(N3CCNCC3)c(F)cc2c1=O [CIPROFLOXACIN]
- MIC [1]: 0.9 mg/L (≈ 2.72 µM)
- MIC [2]: 0.9 mg/L (≈ 2.72 µM)
- MIC [3]: 0.9 mg/L (≈ 2.72 µM)
- MIC [4]: 0.9 mg/L (≈ 2.72 µM)
- MIC [5]: 0.9 mg/L (≈ 2.72 µM)
- MIC [6]: 0.9 mg/L (≈ 2.72 µM)
- MIC [7]: 0.9 mg/L (≈ 2.72 µM)
- MBC [8]: 0.9 mg/L (≈ 2.72 µM)
- MBC [9]: 1.9 mg/L (≈ 5.73 µM)
- MBC [10]: 0.9 mg/L (≈ 2.72 µM)
- MBC [11]: 1.9 mg/L (≈ 5.73 µM)
- MBC [12]: 0.9 mg/L (≈ 2.72 µM)
- MBC [13]: 0.9 mg/L (≈ 2.72 µM)
- MBC [14]: 1.9 mg/L (≈ 5.73 µM)
- IC50 [15]: 0.6 mg/L (≈ 1.81 µM)
- IC50 [16]: 0.7 mg/L (≈ 2.11 µM)
- IC50 [17]: 0.4 mg/L (≈ 1.21 µM)
- IC50 [18]: 0.5 mg/L (≈ 1.51 µM)
- IC50 [19]: 0.6 mg/L (≈ 1.81 µM)
- INH [20]: 0.8 µg/mL
- INH [21]: 0.7 µg/mL
- Activity [22]: Active
